Activity calls are given as the source filed them. No cut-off for these calls is given here.
Legend:
[1] = tested on: T47D; experiment: Inhibition of 1, 10-phenanthroline-induced HIF1alpha protein accumulation in human T47D cells at 3 uM after 4 hrs by Western blot analysis; assay type: functional, cell-based
[2] = target: T1, Hypoxia inducible factors; HIF-1-alpha, HIF-2-alpha (Homo sapiens, UniProt Q16665+Q99814); experiment: Inhibition of HIF1-mediated induction of cellular VEGF protein in hypoxia-stimulated human T47D cells at 0.3 uM after 16 hrs by ELISA; assay type: cell-based
[3] = target: Serine/threonine-protein kinase mTOR (Homo sapiens) (UniProt P42345); experiment: Inhibition of mTOR in human MDA-MB-231 cells assessed as eEF2 hyperphosphorylation on Ser 56 at 1 to 10 uM after 30 mins by Western blotting; assay type: cell-based
How it was run: (§1)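 Cells seeded at 0.8 × 10^6 per well, exposed 30 min at 37 °C, 5% CO2, in DMEM/F12 with 5% FBS. Lysed in modified RIPA (pH 7.6) with protease and phosphatase inhibitors; 40 µg protein run on 4–20% gels, nitrocellulose transfer. Phospho-specific and total eIF2α/eEF2 primaries at 1:1,000, HRP anti-rabbit at 1:2000, chemiluminescence on film.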

[4] = tested on: T47D; experiment: Reduction in ATP level in human T47D cells after 48 hrs by HPLC-UV analysis; assay type: functional, cell-based
How it was run: (§2)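 5 × 10^5 cells per well seeded in DMEM/F12 with 10% FBS. After 24 h, half the medium replaced with serum-free DMEM/F12 containing compound. After exposure, cells washed in cold DPBS and extracted with cold 0.4 M perchloric acid, then neutralized with K2CO3. ATP quantified by reversed-phase C18 HPLC-UV using 50 mM potassium phosphate pH 6.0/MeOH at 0.7 mL/min.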

[5] = tested on: T47D; experiment: Inhibition of cellular respiration in human T47D cells at 0.3 uM in presence of complex 4 substrate TMPD/ascorbate; assay type: functional, cell-based
[6] = tested on: T47D; experiment: Antiproliferative activity against human T47D cells assessed as cell viability by SRB assay; assay type: functional, cell-based
How it was run: (§3)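 Cells grown in DMEM/F12 with 10% FBS, penicillin and streptomycin; 96-well viability assay, 2-day or 6-day exposure, with medium (5% FBS) and compound renewed after 3 days in the 6-day study. Read by optical density; % inhibition = [1 − (ODtreated/ODcontrol)] × 100 versus medium control.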

[7] = target: T1, Hypoxia inducible factors; HIF-1-alpha, HIF-2-alpha; experiment: Inhibition of HIF1-mediated induction of Glut-1 mRNA expression in human T47D cells at 3 uM after 16 hrs by RT-PCR analysis under normoxic condition; assay type: cell-based
[8] = target: Serine/threonine-protein kinase mTOR (Homo sapiens) (UniProt P42345); experiment: Inhibition of mTOR-mediated 4E-BP1 phosphorylation on Thr 37/46 in human MDA-MB-231 cells at 1 to 10 uM after 30 mins by Western blotting; assay type: cell-based
[9] = target: T1, Hypoxia inducible factors; HIF-1-alpha, HIF-2-alpha; experiment: Inhibition of HIF1-mediated induction of secreted VEGF protein in hypoxia-stimulated human T47D cells at 3 uM after 16 hrs by ELISA; assay type: cell-based
[10] = target: T1, Hypoxia inducible factors; HIF-1-alpha, HIF-2-alpha; experiment: Inhibition of HIF1-mediated induction of VEGF mRNA expression in human T47D cells at 3 uM after 16 hrs by RT-PCR analysis under normoxic condition; assay type: cell-based
[11] = tested on: T47D; experiment: Ratio of IC50 for 1, 10-phenanthroline-induced HIF1 activation in human T47D cells to IC50 for hypoxia-induced HIF1 activation in human T47D cells; assay type: cell-based
[12] = tested on: T47D; experiment: Inhibition of cellular respiration in human T47D cells at 0.3 uM in presence of complex 2 substrate succinate; assay type: functional, cell-based
How it was run: (§4)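 Permeabilized T47D cells, oxygen consumption measured by Clark-type electrode. Complex I respiration started with malate plus pyruvate; succinate added as complex II substrate.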

[13] = target: T1, Hypoxia inducible factors; HIF-1-alpha, HIF-2-alpha; experiment: Inhibition of 1, 10-phenanthroline-induced HIF1 activation in human T47D cells after 16 hrs by HRE3-TK-luciferase reporter gene assay; assay type: cell-based
[14] = tested on: T47D; experiment: Inhibition of 1, 10-phenanthroline-induced HIF1beta protein accumulation in human T47D cells at 3 uM after 4 hrs by Western blot analysis; assay type: functional, cell-based
[15] = tested on: T47D; experiment: Antiproliferative activity against human T47D cells assessed as cell viability at 1 uM after 72 hrs by SRB assay; assay type: functional; conditions: read-out: Activity
How it was run: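 T47D cells treated for 72 h in parallel with the HPLC ATP time course; viability measured by sulforhodamine B, in which cells are fixed directly in the wells without aspiration or washing, so loosely attached cells are kept.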

[16] = tested on: T47D; experiment: Inhibition of cellular respiration in human T47D cells at 0.3 uM by oxygen consumption assay in presence of complex 3 substrate antimycin A; assay type: functional, cell-based
[17] = target: T1, Hypoxia inducible factors; HIF-1-alpha, HIF-2-alpha; experiment: Inhibition of HIF1-mediated induction of secreted VEGF protein in human T47D cells at 3 uM after 16 hrs by ELISA under normoxic condition; assay type: cell-based
[18] = target: Serine/threonine-protein kinase mTOR (Homo sapiens) (UniProt P42345); experiment: Inhibition of mTOR in human T47D cells assessed as eIF2alpha hyperphosphorylation on Ser 51 at 1 to 10 uM after 30 mins by Western blotting; assay type: cell-based; how it was run: as §1
[19] = tested on: T47D; experiment: Inhibition of cellular respiration in human T47D cells at 1 uM by oxygen consumption assay; assay type: functional
How it was run: (§5)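 Oxygen consumption of intact T47D cells measured with a Clark-type electrode, in serum-free DMEM/F12 at 30 °C.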

[20] = target: T1, Hypoxia inducible factors; HIF-1-alpha, HIF-2-alpha; experiment: Inhibition of HIF1-mediated induction of secreted VEGF protein in hypoxia-stimulated human T47D cells at 0.3 uM after 16 hrs by ELISA; assay type: cell-based
[21] = tested on: MDA-MB-231; experiment: Reduction in ATP level in human MDA-MB-231 cells at 0.1 to 1 uM after 48 hrs by HPLC-UV analysis; assay type: functional, cell-based
How it was run: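 Cells seeded at 5 × 10^5 per well in DMEM/F12 with 10% FBS; after 24 h, half the medium was replaced with serum-free medium containing compound. Cells washed with cold DPBS, extracted with cold 0.4 M perchloric acid, neutralized with K2CO3. Nucleotides quantified by C18 HPLC-UV, 50 mM potassium phosphate pH 6.0/MeOH mobile phase, 0.7 mL/min.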

[22] = tested on: T47D; experiment: Inhibition of cellular respiration in human T47D cell at 0.03 to 1 uM by oxygen consumption assay; assay type: functional, cell-based; how it was run: as §5
[23] = target: Serine/threonine-protein kinase mTOR (Homo sapiens) (UniProt P42345); experiment: Inhibition of mTOR-mediated rpS6 phosphorylation on Ser 235/236 in human MDA-MB-231 cells at 1 to 10 uM after 30 mins by Western blotting; assay type: cell-based
[24] = tested on: T47D; experiment: Inhibition of HIF1beta protein accumulation under hypoxic condition in human T47D cells at 3 uM after 4 hrs by Western blot analysis; assay type: functional, cell-based
[25] = target: T1, Hypoxia inducible factors; HIF-1-alpha, HIF-2-alpha; experiment: Inhibition of HIF1-mediated induction of cellular VEGF protein in human T47D cells at 3 uM after 16 hrs by ELISA under normoxic condition; assay type: cell-based
[26] = tested on: PC-3; experiment: Antiproliferative activity against human PC3 cells assessed as cell viability by SRB assay; assay type: functional, cell-based; how it was run: as §3
[27] = tested on: T47D; experiment: Inhibition of HIF1alpha protein accumulation under hypoxic condition in human T47D cells at 3 uM after 4 hrs by Western blot analysis; assay type: functional, cell-based
[28] = tested on: MDA-MB-231; experiment: Reduction in ATP level in human MDA-MB-231 cells after 72 hrs by HPLC-UV analysis; assay type: functional, cell-based; how it was run: as §2
[29] = tested on: T47D; experiment: Inhibition of cellular respiration in human T47D cells at 0.3 uM by oxygen consumption assay in presence of complex 1 substrate malate and pyruvate; assay type: functional, cell-based; how it was run: as §4
[30] = target: Serine/threonine-protein kinase mTOR (Homo sapiens) (UniProt P42345); experiment: Inhibition of mTOR in human T47D cells assessed as eEF2 hyperphosphorylation on Ser 56 at 1 to 10 uM after 30 mins by Western blotting; assay type: cell-based; how it was run: as §1

inhibition [2]: Active
Activity [3]: Dose-dependent effect
inhibition [7]: inactive
inhibition [8]: inactive
inhibition [9]: Active
inhibition [10]: inactive
IC50 [13]: > 10 µM
inhibition [17]: inactive
inhibition [18]: Dose-dependent effect
inhibition [20]: Active
inhibition [23]: inactive
inhibition [25]: inactive
Activity [30]: Dose-dependent effect
Structure (SMILES): CC(C)CC(=O)O[C@@H]1CC[C@]2(C)[C@H]3CC[C@]45C[C@]4(CC[C@@H]5[C@@H]4C[C@H]([C@@H]5OC5(C)C)OC4O)[C@]3(C)[C@H](O)C[C@H]2C1(C)C (stereo not given in full) [SKIMMIAREPIN A]
inhibition [1]: inactive
Activity [4]: Active
inhibition [5]: inactive
Activity [6]: Active
Ratio IC50 [11]: 80
inhibition [12]: inactive
inhibition [14]: inactive
viability at 1 µM [15]: 50%
inhibition [16]: inactive
inhibition at 1 µM [19]: 73%
Activity [21]: inactive
inhibition [22]: Dose-dependent effect
inhibition [24]: inactive
Activity [26]: Active
inhibition [27]: Active
Activity [28]: Dose-dependent effect
inhibition [29]: Active
